# Test results published in ChEMBL document CHEMBL4342509, “New 8-Nitroquinolinone Derivative Displaying Submicromolar in Vitro Activities against Both Trypanosoma brucei and cruzi” (ACS Med Chem Lett, 2020).
# Experiments:
# [1] = Half life in Swiss mouse at 25 mg/Kg, po measured up to 24 hrs by LCMS analysis; format: ADME, organism-based; settings: in vivo
# Method in brief: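 Female Swiss mice, 8 weeks old, n=4, given a suspension by oral gavage at 25 mg/kg. Tail blood (100 µL, heparin) drawn at 0.5, 1, 3, 6, 9, 12 and 24 h. Samples extracted with ACN containing megalol internal standard plus QuEChERS salts. Analysed by LC-MS/MS (C8 column, negative ESI, MRM); calibration 10–1,000 ng/ml, LLOQ 10 ng/ml.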
# [2] = Microsomal stability in CD-1 mouse liver microsomes in presence of NADP measured up to 40 mins by LC-MS analysis; format: ADME, Microsome
# Method in brief: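 Compound incubated in duplicate with female CD-1 mouse microsomes at 37°C in 50 mM phosphate pH 7.4. Cofactors: 5 mM MgCl₂, 1 mM NADP, 0.4 U/mL G6PDH and 5 mM glucose-6-phosphate. […] Propranolol reference.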
# [3] = test system: Leishmania donovani; assay: Antileishmanial activity against Leishmania donovani BOB (MHOM/SD/62/1S-CL2D) promastigotes overexpressing NTR1 assessed as inhibition of parasite growth incubated for 72 hrs by resazurin dye based assay; format: functional, organism-based
# Method in brief: (§1)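 LdBOB promastigotes grown at 26 °C in modified M199; NTR1- or NTR2-overexpressing lines kept under nourseothricin (100 µg/mL). Triplicate cultures seeded at 5×10^4 parasites/mL with drug for 72 h; 50 µM resazurin added, fluorescence (ex 528/em 590 nm) read after a further 4 h.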
# [4] = Toxicity in orally dosed Swiss mouse administered once daily for 5 days; format: organism-based; settings: in vivo, po
# [5] = test system: HepG2; assay: Genotoxicity in human HepG2 cells assessed as induction of DNA damage at 1 to 10 uM incubated for 2 to 72 hrs by alkaline comet assay; format: toxicity, cell-based; settings: hepg2, 10 µM
# Method in brief: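 Cells embedded in 0.7% low-melting agarose on film. Alkaline electrophoresis at pH >13, 24 min at 0.8 V/cm, then neutralised, ethanol-fixed and SYBR Gold stained. % tail DNA is the median of 100 cells (two deposits); 1 mM MMS positive control; three independent experiments.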
# [6] = Toxicity in Swiss mouse assessed as apathy occurence at 50 mg/kg, po administered once daily for 5 days measured for 1 hr; format: organism-based; settings: in vivo
# [7] = test system: Leishmania donovani; assay: Antileishmanial activity against Leishmania donovani BOB (MHOM/SD/62/1S-CL2D) promastigotes overexpressing NTR2 assessed as inhibition of parasite growth incubated for 72 hrs by resazurin dye based assay; format: functional, organism-based; method in brief: as §1
# [8] = Permeability of the compound in pH 7.4 Prisma HT buffer at 100 uM incubated for 4 hrs by PAMPA-BBB assay method; format: ADME; settings: read-out: permeability
# [9] = test system: HepG2; assay: Cytotoxicity against human HepG2 cells assessed as reduction in cell viability incubated for 72 hrs by MTT assay; format: cell-based; settings: hepg2, 72 h
# [10] = Electrochemical behavior of the compound assessed as redox potential corrected toward normal hydrogen electrode by cyclic voltammetry
# [11] = Thermodynamic solubility of the compound in phosphate buffer at pH 7.4 by shake flask method; format: physicochemical
# Method in brief: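 Shake-flask test, miniaturised: 10 µL of a 50 mM stock in 990 µL phosphate buffer pH 7.4 (ionic strength 50 mM), n=4. Shaken 24 h at room temperature, then centrifuged 12,225 × g for 5 min. Supernatant mixed 1:1 with acetonitrile and read by UV spectrophotometry at compound λmax. Quantified against a three-point calibration (0, 25, 50 µM).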
# [12] = test system: Leishmania infantum; assay: Antileishmanial activity against Leishmania infantum MHOM/MA/67/ITMAP-263 axenic amastigotes expressing luciferase plasmid assessed as reduction in parasite viability incubated for 48 hrs by Steady Glow reagent based luminescence assay; format: functional, organism-based; settings: MHOM/MA/67/ITMAP-263, 48 h
# [13] = test system: Trypanosoma brucei brucei; assay: Antitrypanosomal activity against Trypanosoma brucei brucei AnTat 1.9 trypomastigotes assessed as reduction in parasite viability incubated for 69 hrs by Alamar Blue dye based assay; format: functional, organism-based; settings: AnTat 1.9, 69 h
# Method in brief: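 Bloodstream AnTat 1.9 parasites grown at 37°C, 5% CO₂ in MEM with Earle's salts (Baltz-type) plus 0.5 mM mercaptoethanol, 1.5 mM L-cysteine, 0.05 mM bathocuproine sulfate and 20% heat-inactivated horse serum. EC50 from nonlinear regression, three independent experiments in duplicate.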
# [14] = test system: Trypanosoma cruzi; assay: Antitrypanosomal activity against Trypanosoma cruzi CL Brener amastigotes infected in African green monkey Vero cells assessed as reduction in parasite growth incubated for 120 hrs at 24 hrs post-infection and measured on day 6 post-infection by hemocytometer based light microscopy; format: functional, organism-based
# Method in brief: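 Compounds, 2–4-fold serial dilutions over 0,1–25 µM final, applied for 120 h at 37°C. On day 6, released trypomastigotes pooled, centrifuged and counted by haemocytometer. EC50 by nonlinear regression; two experiments, triplicate wells.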
# [15] = test system: Trypanosoma brucei brucei; assay: Antitrypanosomal activity against blood stream form of Trypanosoma brucei brucei S427 trypomastigotes overexpressing NTR assessed as inhibition of parasite growth; format: functional, organism-based
# [16] = Toxicity in Swiss mouse assessed as lesions on lung at 25 mg/kg, po administered once daily for 5 days; format: organism-based; settings: in vivo, 120 h
# [17] = Toxicity in Swiss mouse assessed as lesions on brain at 25 mg/kg, po administered once daily for 5 days; format: organism-based; settings: in vivo, 120 h
# [18] = Toxicity in Swiss mouse assessed as lesions on kidney at 25 mg/kg, po administered once daily for 5 days; format: organism-based; settings: in vivo, 120 h
# [19] = test system: Trypanosoma brucei brucei; assay: Selectivity index, ratio of EC50 for bloodstream form of wild type Trypanosoma brucei brucei S427 trypomastigotes to EC50 for blood stream form of Trypanosoma brucei brucei S427 trypomastigotes overexpressing NTR; format: functional
# [20] = Selectivity index, ratio of CC50 for human HepG2 cells to EC50 for Trypanosoma brucei brucei trypomastigotes AnTat 1.9; format: toxicity; settings: read-out: Ratio CC50/EC50
# [21] = test system: Plasma proteins; assay: Plasma protein binding incubated for 4 hrs by LCMS analysis
# [22] = test system: Leishmania donovani; assay: Antileishmanial activity against wild type Leishmania donovani BOB (MHOM/SD/62/1S-CL2D) promastigotes assessed as inhibition of parasite growth incubated for 72 hrs by resazurin dye based assay; format: functional, organism-based; method in brief: as §1
# [23] = test system: Leishmania donovani; assay: Selectivity index, ratio of EC50 for wild type Leishmania donovani BOB (MHOM/SD/62/1S-CL2D) promastigotes to EC50 for Leishmania donovani BOB (MHOM/SD/62/1S-CL2D) promastigotes overexpressing NTR1; format: functional
# [24] = Toxicity in Swiss mouse assessed as lesions on liver at 25 mg/kg, po administered once daily for 5 days; format: organism-based; settings: in vivo, 120 h
# [25] = Toxicity in Swiss mouse assessed as lesions on heart at 25 mg/kg, po administered once daily for 5 days; format: organism-based; settings: in vivo, 120 h
# [26] = test system: Trypanosoma brucei brucei; assay: Antitrypanosomal activity against bloodstream form of wild type Trypanosoma brucei brucei S427 trypomastigotes assessed as inhibition of parasite growth; format: functional, organism-based
smiles,measurement,setting,value
O=c1[nH]c2c([N+](=O)[O-])cc(Br)cc2cc1Cl,t1/2,[1],2.9 h
same,t1/2,[2],> 0.667 h
same,EC50,[3],300 nM
same,NOAEL at 120 h,[4],25 mg/kg
same,Activity,[5],Non-Toxic
same,Activity,[6],Toxic
same,EC50,[7],2900 nM
same,"Papp at 4 h, 100 µM",[8],40.5 ×10⁻⁶ cm/s
same,CC50,[9],18100 nM
same,Activity,[10],-0.37 V
same,Therm_solubility,[11],21.7 µM
same,EC50,[12],6700 nM
same,EC50,[13],12 nM
same,EC50,[14],500 nM
same,EC50,[15],20 nM
same,Activity,[16],Non-Toxic
same,Activity,[17],Non-Toxic
same,Activity,[18],Non-Toxic
same,Ratio EC50,[19],15
same,selectivity ratio,[20],1510
same,Activity,[21],99%
same,EC50,[22],4700 nM
same,Ratio EC50,[23],16
same,Activity,[24],Non-Toxic
same,Activity,[25],Non-Toxic
same,EC50,[26],300 nM
